According to ChEMBL document CHEMBL4325828, “The Design, Synthesis, and Characterizations of Spore Germination Inhibitors Effective against an Epidemic Strain of Clostridium difficile” (J Med Chem, 2018):

How the values were obtained:
Clostridioides difficile [1] = assay: (§1) Antibacterial activity against Clostridium difficile R20291 assessed as inhibition of spore germination in presence of 6 mM taurocholate and 12 mM glycine measured every minute for 2 hrs by standard optical density assay; assay type: functional, organism-based
In short: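 IC50 was determined on R20291 spores across a range of compound concentrations in sodium phosphate medium with 6 mM taurocholate and 12 mM glycine. Germination was read as the decrease in absorbance at 580 nm.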

Clostridioides difficile [2] = assay: as §1, with “germination by measuring heat activated spore germination levels at 125 uM” for “germination”, “assay relative to control” for “assay”; assay type: functional; design: scale not given: the % may be the effect or the level left
In short: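 R20291 spores were screened at a single 125 µM concentration, with germination followed as the fall in absorbance at 580 nm. Compounds not soluble at 125 µM by visual inspection were discarded. Inhibition is relative to untreated spore samples.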

Clostridioides difficile [3] = assay: Potency index, ratio of IC50 for chenodeoxycholate to IC50 for test compound for inhibition of spore germination in Clostridium difficile R20291 in presence of 6 mM taurocholate and 12 mM glycine measured every minute for 2 hrs by standard optical density assay; assay type: functional
Clostridioides difficile [4] = assay: Antibacterial activity against Clostridium difficile R20291 assessed as inhibition of spore germination in complex BHIS media containing 6 mM taurocholate measured every minute for 2 hrs by standard optical density assay; assay type: functional, organism-based
In short: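 IC50 was determined on R20291 spores across multiple compound concentrations in complex BHIS medium supplemented with 6 mM taurocholate. Germination was monitored as the decline in absorbance at 580 nm.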

Q: `C#CCNC(=O)CC[C@@H](C)[C@H]1CC[C@H]2[C@@H]3[C@H](O)C[C@@H]4C[C@H](O)CC[C@]4(C)[C@H]3C[C@H](O)[C@]12C` was tested. Which IC50 (Clostridioides difficile [1]) did it give?
A: 137 µM

Q: And the Activity (Clostridioides difficile [2])?
A: 59%

Q: For `C[C@H](CCC(=O)NCC1CC1)[C@H]1CC[C@H]2[C@@H]3[C@H](O)C[C@@H]4C[C@H](O)CC[C@]4(C)[C@H]3C[C@H](O)[C@]12C`, which IC50 (Clostridioides difficile [1]) is on record?
A: 24.3 µM

Q: And the Activity (Clostridioides difficile [2])?
A: 15%

Q: With `C[C@H](CCC(=O)Nc1cccc(N)c1)[C@H]1CC[C@H]2[C@@H]3[C@H](O)C[C@@H]4C[C@H](O)CC[C@]4(C)[C@H]3C[C@H](O)[C@]12C.Cl` as the molecule, how does the IC50 (Clostridioides difficile [1]) read?
A: 32 µM

Q: What about the Activity (Clostridioides difficile [2]) of the same molecule?
A: 59%

Q: How did the IC50 (Clostridioides difficile [1]) turn out when `Cc1cc(F)ccc1NC(=O)CC[C@@H](C)[C@H]1CC[C@H]2[C@@H]3[C@H](O)C[C@@H]4C[C@H](O)CC[C@]4(C)[C@H]3C[C@H](O)[C@]12C` was run?
A: 24 µM

Q: And the Activity (Clostridioides difficile [2])?
A: 37%

Q: Which “Ratio IC50” value (Clostridioides difficile [3]) does the source give for `C[C@H](CCC(=O)Nc1ccccc1)[C@H]1CC[C@H]2[C@@H]3[C@H](O)C[C@@H]4C[C@H](O)CC[C@]4(C)[C@H]3C[C@H](O)[C@]12C` here?
A: >225

Q: And the IC50 (Clostridioides difficile [1])?
A: 1.8 µM

Q: What about the IC50 (Clostridioides difficile [4]) of the same molecule?
A: 1.8 µM

Q: What about the Activity (Clostridioides difficile [2]) of the same molecule?
A: 3%

Q: What does the source list for `C[C@H](CCC(=O)NC1CCCCC1)[C@H]1CC[C@H]2[C@@H]3[C@H](O)C[C@@H]4C[C@H](O)CC[C@]4(C)[C@H]3C[C@H](O)[C@]12C`?
A: IC50 (Clostridioides difficile [1]): 95.4 µM; Activity (Clostridioides difficile [2]): 47%

Q: With `C[C@H](CCC(=O)NC1CC1)[C@H]1CC[C@H]2[C@@H]3[C@H](O)C[C@@H]4C[C@H](O)CC[C@]4(C)[C@H]3C[C@H](O)[C@]12C` as the molecule, how does the IC50 (Clostridioides difficile [1]) read?
A: 25 µM

Q: What about the Activity (Clostridioides difficile [2]) of the same molecule?
A: 6%

Q: What does the source list for `C[C@H](CCC(=O)Nc1ccncc1)[C@H]1CC[C@H]2[C@@H]3[C@H](O)C[C@@H]4C[C@H](O)CC[C@]4(C)[C@H]3C[C@H](O)[C@]12C`?
A: IC50 (Clostridioides difficile [1]): 30.1 µM; Activity (Clostridioides difficile [2]): 17%

Q: What does the source list for `C[C@H](CCC(=O)NC1CCCC1)[C@H]1CC[C@H]2[C@@H]3[C@H](O)C[C@@H]4C[C@H](O)CC[C@]4(C)[C@H]3C[C@H](O)[C@]12C`?
A: IC50 (Clostridioides difficile [1]): 34.1 µM; Activity (Clostridioides difficile [2]): 6%

Q: `Cc1ccc(F)cc1NC(=O)CC[C@@H](C)[C@H]1CC[C@H]2[C@@H]3[C@H](O)C[C@@H]4C[C@H](O)CC[C@]4(C)[C@H]3C[C@H](O)[C@]12C` was tested. Which IC50 (Clostridioides difficile [1]) did it give?
A: 14 µM

Q: And the Activity (Clostridioides difficile [2])?
A: 9%

Q: With `CC(C)CNC(=O)CC[C@@H](C)[C@H]1CC[C@H]2[C@@H]3[C@H](O)C[C@@H]4C[C@H](O)CC[C@]4(C)[C@H]3C[C@H](O)[C@]12C` as the molecule, how does the IC50 (Clostridioides difficile [1]) read?
A: 154 µM

Q: What about the Activity (Clostridioides difficile [2]) of the same molecule?
A: 62%

Q: Which IC50 (Clostridioides difficile [1]) does the source give for `C[C@H](CCC(=O)NCc1ccccc1[N+](=O)[O-])[C@H]1CC[C@H]2[C@@H]3[C@H](O)C[C@@H]4C[C@H](O)CC[C@]4(C)[C@H]3C[C@H](O)[C@]12C` here?
A: 225 µM

Q: What about the Activity (Clostridioides difficile [2]) of the same molecule?
A: 113%
